Measured values as given in the EternaBench riboswitch data.

System: MS2 coat protein
Test: apparent Kd, MS2 coat protein; higher = weaker binding; RNA-MaP array; FMN 200 µM where present
How it was run: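 On Illumina sequencing-chip clusters, designs were transcribed by stalled E. coli RNA polymerase and titrated with SNAP-549-labelled MS2 coat protein (0.7 or 1.5 nM, doubling to 3 µM), without and then with constant ligand, in 100 mM Tris-HCl pH 7.5, 80 mM KCl, 4 mM MgCl2, BSA, DTT, yeast tRNA and Tween-20. Apparent Kd is the median of filtered per-cluster curve fits to green signal normalised to red-channel RNA signal and control-cluster median Fmax.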

[1] = designed as: ON switch for flavin mononucleotide, no ligand
[2] = ligand present: flavin mononucleotide, designed as: ON switch for flavin mononucleotide
[3] = designed as: OFF switch for flavin mononucleotide, no ligand
[4] = ligand present: flavin mononucleotide, designed as: OFF switch for flavin mononucleotide

| Sequence | apparent Kd [1] [nM] | apparent Kd [2] [nM] | apparent Kd [3] [nM] | apparent Kd [4] [nM] |
| --- | --- | --- | --- | --- |
| CAGCACUGUCGAGAGGAUAUGCGGUGAUGGACAUGAGGAUCACCCAUGUUAGCGACAGCAUCACGGCAGAAGGCUCUACUGCUGC | 13.2 | 12.2 |  |  |
| GAAUAAUUGAUCCAAUUUAUCUACAUGAGGAUCACCCAUGUGCAGGAUAUCGUAAAAUUUAAUAACGAGAAGGGCAAGAACGGU |  |  | 135 | 385 |
| GUUGUGUGAGGAUAUGCCUGGCCGUGUGGCCGGAUUGGGUGGCAGAAGGUACAUGAGGAUCACCCAUGUACGGG |  |  | 90.6 | 70 |
| GGGCCCGGAGGAUAUACAUGAGGAUCACCCAUGUACCCGGGCCCUAUUGGGUUUGGGUGUAGAAGGCCGGGCCC |  |  | 15 | 15.3 |
| UGUCGGAGCAGAGGAUAUUACAUGAGGAUCACCCAUGUAUGAACCAAUACCUGGAAACAGCAAUGUAAGAAGGCUGCUCCGACA |  |  | 12.5 | 141 |
| GGAUAGGACAGAGGAUAUACGUGCUACAGAUACUAGCAAAAUUUCCUCACAUGAGGAUCACCCAUGUAGAAGGCUGUCCUAUCG |  |  | 19.3 | 405 |
| AAAAGUACAGGAUAUACAUGAGGAUCACCCAUGUAGAAAGGAAGUGUAAAAAAAAAGUGUAGAAGGGUGCAUGA |  |  | 33.1 | 27.9 |
| UUAAAUCGAAACAUGAGGAUCACCCAUGUGUUGUAAUUAAUAUAGGAUAUGUGUAUACUUUUAUGACAGAAGGAUGAUAAUACU | 21.5 | 14.4 |  |  |
| CAGACACAUCUAGGAUAUGGUGAUGCUCAAAACACAUGAGGAUCACCCAUGUAGCCUGUGUAUAAUCAGAAGGAGAACCGUGUA | 84.6 | 500 |  |  |
| UAUAUAUAGUAAGGAUAUGUAUUAAUGUUAUAAACAGAAGGUACUGACAUGAGGAUCACCCAUGUUUUAGUGUGGGCAUGUAGA |  |  | 92.1 | 131 |
| GGUACCAUCACAGGAUAUGCUAUGGUUUCCGUAGCAGAAGGGUGAUAACAUGAGGAUCACCCAUGUGGUACCGGGCGUGAGCCC | 741 | 201 |  |  |
| AAAAAGUGAGGAUAUCGAAAAAAAAAAAAAAAAAAAAAAAACGAGAAGGCACAUGAGGAUCACCCAUGUAAAAA |  |  | 35.8 | 44.9 |
| AAAACAUGAGGAUCACCCAUGUAAAGAUCGGAAAGUUAGAGUGAGGAUAUACAAAAUUUUAUAUAGUAGAAGGCACUGGGUACA | 34.6 | 33.5 |  |  |
| GUAUAUCACUUAGGAUAUCUGUAAUUUAUUGAAACAUGAGGAUCACCCAUGUUCAUAAAUUUAUAGGAGAAGGGAGUGAUAUAC | 4.19 | 4.24 |  |  |
| AUCAUCUUGUCAGGAUAUGCGUGUCAACGAAAGUAGACAAUCUUAAUAACAUGAGGAUCACCCAUGUAGAAGGGACGAGAUGAU |  |  | 19.8 | 21 |
| GGGUACAUCGGAGGAUAUCACGUAAAUACAUGAGGAUCACCCAUGUCGAUGGAGACAUCGGAGAUUGAGAAGGCCGAUGUACCG | 7.6 | 5.33 |  |  |
| UGAAAACAUGAGGAUCACCCAUGUAAAAACAUGGGAGGAUAUUGAAAAAAAAAAAAAAAACAAGAAGGCCCAAAAA | 386 | 137 |  |  |
| GCACUUAGAGAUGAACCGUUACUAACAUGAGGAUCACCCAUGUAGGAUAUGCUAAUAGUAUUGAAGCAGAAGGACACUAAGUGC |  |  | 5.25 | 6.51 |
| UGCAUGCUAGGAUAUACGGGACAUUAGGGUUCGUCGUGUGGACAUGAGGAUCACCCAUGUAGAAGGAGCGUGCU |  |  | 90 | 345 |
| ACAUGUUAUACAGGAUAUGUUAUACAAUAAUCAAUCAGUUAUUAUGAUUUUACAGAAGGGUAUACAUGAGGAUCACCCAUGUUA |  |  | 31.5 | 33.8 |
| CUGAUUAUACAAGGAUAUCUUUUGUUGUUUCGACUUACAUGAGGAUCACCCAUGUUAAUAUUUUUAGAGAAGGUGUAUUUUCAG | 16.8 | 20.3 |  |  |
| GGUACUCAAAGAGUACCAAUACGAACAUGAGGAUCACCCAUGUAGGAUAUGCUACUCAAAGAGUAGCAGAAGGACAUGUGCCAU |  |  | 42 | 282 |
| AGAUAUGAUGCAGGAUAUCUAUCUUGAAUGAGGAGAGAAGGGCAAACAGAGACAUAAGCCUUAUUACAUGAGGAUCACCCAUGU |  |  | 10.1 | 8.83 |
| AAGCACGAAGAUUAUUAUGAAUAAACAUGAGGAUCACCCAUGUAGGAUAUCGACUCGAAUAGAGUCGAGAAGGACAUAACGUGC |  |  | 6.85 | 20.7 |
| UAGGUCGACGUAGGAUAUGUAGGAUAUUCCUACAUGAGGAUCACCCAUGUUGAAAUGGAAGAAGGACAGAAGGACGUUGACCUU | 56.7 | 13.6 |  |  |
| UACUCAUGUGAGAAGGGACGUAUCUCCAUGAGGGUAGGGCUAUUAGAGAAGUCAGGAUAUCACAUGAGGAUCACCCAUGUGACG |  |  | 6.92 | 7.02 |
| GUCACCCGAUGAGGAUAUGCACAUGAGGAUCACCCAUGUGACCUCAUCGUGCCGGGAAGCCGGCUGCAGAAGGCAUUGAGGGAU |  |  | 7.76 | 7.25 |
